Consider 33 compounds from ChEMBL document CHEMBL1134762, “Synthesis and antibacterial evaluation of certain quinolone derivatives” (2001).

Values after ≈ are worked out from the molar mass of the structure shown.

Type in all cases: functional
In one assay the test system is Enterococcus faecalis. The experiment in a line: Antibacterial activity tested against vancomycin-resistant Enterococcus faecalis. In short, it runs like this:
(§1)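 Broth MIC against clinical isolates (S. pneumoniae, VRE E. faecalis) in tryptic soy broth with 7% calf serum, inoculum 1-5 × 10^5 CFU/mL. DMSO serial dilutions gave 1% final DMSO and a 300 µM highest concentration. Plates were incubated 20-72 h at 37 °C and read by turbidity or microscopy. Vehicle and reference controls were included; run in duplicate.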

Another assay has as its system Staphylococcus aureus. The experiment in a line: Antibacterial activity against methicillin-resistant Staphylococcus aureus. In short, it runs like this: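 Broth dilution MIC against MRSA in Mueller-Hinton broth with 1-5 × 10^5 CFU/mL inoculum. Compounds were serially diluted in DMSO (final DMSO 1%, top concentration 300 µM) and incubated 20-72 h at 37 °C. MIC was read by visual turbidity or microscopy. Vehicle and reference agents served as controls; run in duplicate.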

In another assay the test system is Streptococcus pneumoniae. The experiment in a line: Antibacterial activity tested against ampicillin and erythromycin-resistant Streptococcus pneumoniae. In short, it runs like this:
as §1

In general, MIC refers to the smallest concentration in the dilution series that meets the test's criterion for growth inhibition. Read a high MIC as a less susceptible organism. As to `CCn1cc(C(=O)O)c(=O)c2cc(F)c(N3CCN(CC(=O)c4ccccc4)CC3)c(F)c21`, the MIC in the assay on Enterococcus faecalis came out at 13.7 µM (≈ 6.24 µg/mL); in the assay on Staphylococcus aureus it was 1.71 µM (≈ 0.779 µg/mL); in the assay with Streptococcus pneumoniae, 13.7 µM (≈ 6.24 µg/mL).

On to `CCn1cc(C(=O)O)c(=O)c2cc(F)c(N3CCN(C/C(=N/NC(N)=O)c4ccccc4)CC3)cc21`, for which the results for the MIC against Enterococcus faecalis, in the assay on Staphylococcus aureus and with Streptococcus pneumoniae were 25.3 µM (≈ 12.5 µg/mL), 3.15 µM (≈ 1.56 µg/mL) and 25.3 µM (≈ 12.5 µg/mL), respectively.

As to `COc1ccc(C(=O)CN2CCN(c3cc4c(cc3F)c(=O)c(C(=O)O)cn4-c3ccc([N+](=O)[O-])cc3F)CC2)cc1`, the MIC with Enterococcus faecalis was found to be 43.2 µM (≈ 25 µg/mL); against Staphylococcus aureus, 2.7 µM (≈ 1.56 µg/mL); in the assay on Streptococcus pneumoniae, 5.41 µM (≈ 3.13 µg/mL).

With `CCn1cc(C(=O)O)c(=O)c2cc(F)c(N3CCNCC3)cc21` [NORFLOXACIN], the MIC came out at 9.8 µM (≈ 3.13 µg/mL) in the assay with Enterococcus faecalis, 4.89 µM (≈ 1.56 µg/mL) against Staphylococcus aureus and 19.6 µM (≈ 6.26 µg/mL) in the assay on Streptococcus pneumoniae.

With `CCn1cc(C(=O)O)c(=O)c2cc(F)c(N3CCN(C/C(=N\O)c4ccc(Cl)cc4)CC3)cc21`, the MIC with Enterococcus faecalis, against Staphylococcus aureus and against Streptococcus pneumoniae was above 200 µM throughout.

Consider `O=C(O)c1cn(-c2ccc([N+](=O)[O-])cc2)c2cc(N3CCN(C/C(=N\O)c4ccc(F)cc4)CC3)c(F)cc2c1=O`, for which the minimal inhibitory concentration (MIC) in the assay with Enterococcus faecalis, with Staphylococcus aureus and in the assay on Streptococcus pneumoniae was above 200 µM in each case.

As for `CCn1cc(C(=O)O)c(=O)c2cc(F)c(N3CCN(C/C(=N\OC)c4ccc(Cl)cc4)CC3)cc21`, the MIC against Enterococcus faecalis and in the assay with Streptococcus pneumoniae was above 200 µM throughout.

With `CCn1cc(C(=O)O)c(=O)c2cc(F)c(N3CCN(C/C(=N\O)c4ccc(F)cc4)CC3)c(F)c21`, the MIC in the assay with Enterococcus faecalis came to 2.05 µM (≈ 1 µg/mL); with Staphylococcus aureus it was 0.61 µM (≈ 0.298 µg/mL); against Streptococcus pneumoniae, 6.14 µM (≈ 3 µg/mL).

With `COc1ccc(/C(CN2CCN(c3cc4c(cc3F)c(=O)c(C(=O)O)cn4-c3ccc([N+](=O)[O-])cc3)CC2)=N/O)cc1`, the MIC was 21.7 µM (≈ 12.5 µg/mL) in the assay with Enterococcus faecalis, 1.36 µM (≈ 0.783 µg/mL) against Staphylococcus aureus and 10.9 µM (≈ 6.27 µg/mL) against Streptococcus pneumoniae.

`CCn1cc(C(=O)O)c(=O)c2cc(F)c(N3CCN(CC(=O)c4ccc(OC)cc4)CC3)c(F)c21`: the MIC against Enterococcus faecalis was above 200 µM; against Staphylococcus aureus it was 0.62 µM (≈ 0.301 µg/mL); in the assay on Streptococcus pneumoniae, above 200 µM.

Consider `CCn1cc(C(=O)O)c(=O)c2cc(F)c(N3CCNCC3)c(F)c21`, for which the minimum inhibitory concentration (MIC) with Enterococcus faecalis worked out at 18.5 µM (≈ 6.24 µg/mL); against Staphylococcus aureus, 2.31 µM (≈ 0.779 µg/mL); in the assay on Streptococcus pneumoniae, 18.5 µM (≈ 6.24 µg/mL).

Consider `CCn1cc(C(=O)O)c(=O)c2cc(F)c(N3CCN(C/C(=N\O)c4ccc(Cl)cc4)CC3)c(F)c21`, for which the MIC against Enterococcus faecalis was determined as 19.8 µM (≈ 10 µg/mL); against Staphylococcus aureus it was 0.59 µM (≈ 0.298 µg/mL); against Streptococcus pneumoniae, 19.8 µM (≈ 10 µg/mL).

For the compound `COc1ccc(C(=O)CN2CCN(c3cc4c(cc3F)c(=O)c(C(=O)O)cn4-c3ccc(N)cc3F)CC2)cc1`, the MIC worked out at 5.47 µM (≈ 3 µg/mL) in the assay on Enterococcus faecalis, 0.55 µM (≈ 0.302 µg/mL) in the assay with Staphylococcus aureus and 1.82 µM (≈ 0.998 µg/mL) against Streptococcus pneumoniae.

`COc1ccc(/C(CN2CCN(c3cc4c(cc3F)c(=O)c(C(=O)O)cn4-c3ccc(N)cc3F)CC2)=N/O)cc1`: the results for the MIC against Enterococcus faecalis, with Staphylococcus aureus and against Streptococcus pneumoniae were 5.32 µM (≈ 3 µg/mL), 0.53 µM (≈ 0.299 µg/mL) and 1.77 µM (≈ 0.998 µg/mL), respectively.

Regarding `CCn1cc(C(=O)O)c(=O)c2cc(F)c(N3CCN(CC(=O)c4ccc(F)cc4)CC3)cc21`, the MIC was above 200 µM against Enterococcus faecalis, 6.87 µM (≈ 3.13 µg/mL) with Staphylococcus aureus and above 200 µM in the assay on Streptococcus pneumoniae.

With `CCn1cc(C(=O)O)c(=O)c2cc(F)c(N3CCN(C/C(=N/N=C(/N)S)c4ccccc4)CC3)c(F)c21`, the figures for the MIC against Enterococcus faecalis, with Staphylococcus aureus and against Streptococcus pneumoniae were above 200 µM, 0.74 µM (≈ 0.391 µg/mL) and above 200 µM, respectively.

With `CCn1cc(C(=O)O)c(=O)c2cc(F)c(N3CCN(C/C(=N\O)c4ccccc4)CC3)cc21`, the MIC was above 200 µM against Enterococcus faecalis, 0.44 µM (≈ 0.199 µg/mL) in the assay on Staphylococcus aureus and above 200 µM in the assay with Streptococcus pneumoniae.

For the compound `CCn1cc(C(=O)O)c(=O)c2cc(F)c(N3CCN(C/C(=N\N)c4ccc(F)cc4)CC3)cc21`, the values for the MIC against Enterococcus faecalis, against Staphylococcus aureus and against Streptococcus pneumoniae were 26.6 µM (≈ 12.5 µg/mL), 1.66 µM (≈ 0.779 µg/mL) and 26.6 µM (≈ 12.5 µg/mL), respectively.

In the case of `CCn1cc(C(=O)O)c(=O)c2cc(F)c(N3CCN(C/C(=N\O)c4ccc(OC)cc4)CC3)cc21`, the MIC with Enterococcus faecalis turned out to be 3.23 µM (≈ 1.56 µg/mL); in the assay on Staphylococcus aureus it was 0.41 µM (≈ 0.198 µg/mL); against Streptococcus pneumoniae, 13 µM (≈ 6.27 µg/mL).

Regarding `CCn1cc(C(=O)O)c(=O)c2cc(F)c(N3CCN(C/C(=N/NC(N)=O)c4ccccc4)CC3)c(F)c21`, the values for the MIC in the assay on Enterococcus faecalis, against Staphylococcus aureus and against Streptococcus pneumoniae were 6.11 µM (≈ 3.13 µg/mL), 0.39 µM (≈ 0.2 µg/mL) and 6.11 µM (≈ 3.13 µg/mL), respectively.

Regarding `CCn1cc(C(=O)O)c(=O)c2cc(F)c(N3CCN(CC(=O)c4ccc(OC)cc4)CC3)cc21`, the figures for the MIC in the assay on Enterococcus faecalis, with Staphylococcus aureus and in the assay with Streptococcus pneumoniae were above 200 µM, 6.7 µM (≈ 3.13 µg/mL) and above 200 µM, respectively.

In the case of `CCn1cc(C(=O)O)c(=O)c2cc(F)c(N3CCN(C/C(=N\O)c4ccc(OC)cc4)CC3)c(F)c21`, the MIC with Enterococcus faecalis is 3.12 µM (≈ 1.56 µg/mL); in the assay with Staphylococcus aureus, 0.2 µM (≈ 0.1 µg/mL); against Streptococcus pneumoniae it was 6.25 µM (≈ 3.13 µg/mL).

For `CCn1cc(C(=O)O)c(=O)c2cc(F)c(N3CCN(C/C(=N\OC)c4ccc(OC)cc4)CC3)cc21`, the MIC in the assay on Enterococcus faecalis is 12.6 µM (≈ 6.26 µg/mL); with Staphylococcus aureus, 1.57 µM (≈ 0.78 µg/mL); against Streptococcus pneumoniae it was 12.6 µM (≈ 6.26 µg/mL).

`Nc1ccc(-n2cc(C(=O)O)c(=O)c3cc(F)c(N4CCNCC4)cc32)c(F)c1`: the MIC with Enterococcus faecalis came to 15.6 µM (≈ 6.25 µg/mL); against Staphylococcus aureus it was 0.97 µM (≈ 0.388 µg/mL); with Streptococcus pneumoniae, 3.9 µM (≈ 1.56 µg/mL).

As for `CCn1cc(C(=O)O)c(=O)c2cc(F)c(N3CCN(C/C(=N/N=C(/N)S)c4ccccc4)CC3)cc21`, the MIC turned out to be 12.2 µM (≈ 6.23 µg/mL) against Enterococcus faecalis, 1.53 µM (≈ 0.781 µg/mL) against Staphylococcus aureus and 24.5 µM (≈ 12.5 µg/mL) against Streptococcus pneumoniae.

For the compound `COc1ccc(C(=O)CN2CCN(c3cc4c(cc3F)c(=O)c(C(=O)O)cn4-c3ccc([N+](=O)[O-])cc3)CC2)cc1`, the values for the MIC in the assay with Enterococcus faecalis, with Staphylococcus aureus and with Streptococcus pneumoniae were above 200 µM, 5.58 µM (≈ 3.13 µg/mL) and above 200 µM, respectively.

Take `O=C(O)c1cn(-c2ccc([N+](=O)[O-])cc2F)c2cc(N3CCNCC3)c(F)cc2c1=O`: the MIC is 29 µM (≈ 12.5 µg/mL) in the assay with Enterococcus faecalis, 7.27 µM (≈ 3.13 µg/mL) against Staphylococcus aureus and 0.46 µM (≈ 0.198 µg/mL) against Streptococcus pneumoniae.

As for `O=C(CN1CCN(c2cc3c(cc2F)c(=O)c(C(=O)O)cn3-c2ccc([N+](=O)[O-])cc2)CC1)c1ccc(F)cc1`, the MIC against Enterococcus faecalis, against Staphylococcus aureus and against Streptococcus pneumoniae was above 200 µM each time.

As for `COc1ccc(/C(CN2CCN(c3cc4c(cc3F)c(=O)c(C(=O)O)cn4-c3ccc([N+](=O)[O-])cc3F)CC2)=N/O)cc1`, the MIC against Enterococcus faecalis came to 5.27 µM (≈ 3.13 µg/mL); with Staphylococcus aureus, 0.34 µM (≈ 0.202 µg/mL); against Streptococcus pneumoniae it was 1.31 µM (≈ 0.778 µg/mL).

As to `CCn1cc(C(=O)O)c(=O)c2cc(F)c(N3CCN(CC(=O)c4ccc(Cl)cc4)CC3)cc21`, the MIC against Enterococcus faecalis, in the assay with Staphylococcus aureus and with Streptococcus pneumoniae was above 200 µM each time.

For the compound `CCn1cc(C(=O)O)c(=O)c2cc(F)c(N3CCN(CC(=O)c4ccccc4)CC3)cc21`, the MIC in the assay on Enterococcus faecalis was above 200 µM; with Staphylococcus aureus it was 7.15 µM (≈ 3.13 µg/mL); against Streptococcus pneumoniae, above 200 µM.

For `CCn1cc(C(=O)O)c(=O)c2cc(F)c(N3CCN(C/C(=N\O)c4ccc(F)cc4)CC3)cc21`, the MIC was above 200 µM in the assay with Enterococcus faecalis, 2.13 µM (≈ 1 µg/mL) against Staphylococcus aureus and above 200 µM against Streptococcus pneumoniae.

Take `CCn1cc(C(=O)O)c(=O)c2cc(F)c(N3CCN(C/C(=N\OC)c4ccc(Cl)cc4)CC3)c(F)c21`: the MIC against Enterococcus faecalis, against Staphylococcus aureus and in the assay with Streptococcus pneumoniae was above 200 µM in each case.
